# Measured values from ChEMBL document CHEMBL1150151, “Dictyoquinazols A, B, and C, new neuroprotective compounds from the mushroom Dictyophora indusiata” (J Nat Prod, 2002).
# Calls of active or inactive are those of the source. The rule behind the calls is not given here.
# Tests used:
# [1] = test system: Cortical neurone; experiment: Neuroprotective activity against glutamate-induced neurotoxicity in ICR mouse cortical neurons at 5 to 10 uM preincubated for 1 hr before glutamate challenge measured after 24 hrs by MTT assay; type: functional
# Method in brief: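 Cortical neurons from E15 ICR mouse embryos, matured 12 days, supplement-free neurobasal during assay. 1 h compound pretreatment (0.1% methanol final), then 20 μM glutamate, kept 24 h. MTT 1 mg/mL for 1 h at 37 °C, formazan dissolved in DMSO, absorbance 540 nm; percent protection from control and glutamate-only OD.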
# [2] = test system: Cortical neurone; experiment: Neuroprotective activity against NMDA-induced neurotoxicity in ICR mouse cortical neurons preincubated for 1 hr before NMDA challenge measured after 24 hrs by MTT assay; type: functional
# Method in brief: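 12-day ICR mouse (E15) cortical cultures in neurobasal medium without supplement. Pretreatment with compound (methanol vehicle, 0.1% final) for 1 h, then 40 μM NMDA for 24 h. Compound range 10 to 30 μM. Survival by MTT reduction, formazan in DMSO read at 540 nm, normalised as (toxin+compound − toxin)/(control − toxin) × 100.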
# [3] = test system: Cortical neurone; experiment: Neuroprotective activity against AMPA-induced neurotoxicity in ICR mouse cortical neurons preincubated for 1 hr before AMPA challenge measured after 24 hrs by MTT assay; type: functional
# Method in brief: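 Primary cortical cultures from gestation day 15 ICR mouse embryos, grown 12 days in B27-supplemented neurobasal medium, switched to neurobasal without supplement. Compound in methanol (0.1% final), added 1 h before 80 μM AMPA, then 24 h. Viability read by MTT (1 mg/mL, 1 h, 37 °C; DMSO-dissolved formazan at 540 nm), expressed relative to control and excitotoxin-alone wells.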
# [4] = test system: Cortical neurone; experiment: Neuroprotective activity against kainate-induced neurotoxicity in ICR mouse cortical neurons preincubated for 1 hr before kainate challenge measured after 24 hrs by MTT assay; type: functional
# Method in brief: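 Mouse (ICR, gestation day 15) cortical neuron cultures used at day 12 in neurobasal medium lacking supplement. Compound in methanol (0.1% final) given 1 h ahead of 200 μM kainate; incubation 24 h more. Viability by MTT (1 mg/mL, 1 h), DMSO-solubilised formazan at 540 nm, scaled between kainate-alone and untreated control.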
# [5] = test system: Radical scavenging activity; experiment: Antioxidant activity assessed as superoxide and DPPH radical scavenging activity; type: functional
# [6] = Inhibition of monoamine oxidase at 60 to 100 uM
# [7] = Neuroprotective activity against glutamate-induced neurotoxicity in primary cultured mouse cortical neurons preincubated for 1 hr before glutamate challenge measured after 24 hrs by MTT assay
Compound,Activity [1],Activity [2],Activity [3],Activity [4],Activity [5],Activity [6],Activity [7]
COc1ccc(N2CN(C=O)c3ccc(OC)cc3C2=O)c(CO)c1,Active,Dose-dependent effect,inactive,inactive,inactive,Active,inactive
COc1ccc2c(c1)CN(c1ccc(OC)cc1CO)CN2C=O,Active,Dose-dependent effect,inactive,inactive,inactive,Active,inactive
COc1ccc(-n2cnc3ccc(OC)cc3c2=O)c(CO)c1,Active,Dose-dependent effect,inactive,inactive,inactive,Active,inactive
